Biological target: Transthyretin (Homo sapiens) (UniProt P02766)
Assay: Inhibition of transthyretin (unknown origin) aggregation at 2 mol equiv measured at 36 hrs by congo red assay relative to control
Method in brief: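 TTR aggregation was induced at pH 4.5 with or without the test agent. Aggregation was scored by Congo red at its peak, 36 h. Thioflavin T was not usable because dissolved, filtered TTR gives high background fluorescence.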

inhibition: > 90%
Compound: O=C(O)c1cc(-c2ccc(F)cc2F)ccc1O

From ChEMBL document CHEMBL2429806, “Designed Trpzip-3 β-Hairpin Inhibits Amyloid Formation in Two Different Amyloid Systems” (ACS Med Chem Lett, 2013)
